Calls of active or inactive are those of the source. The rule behind the calls is not given here.

For data set [1], the species on record is Papio hamadryas. In words: Activity at baboon liver mitochondrial MAO-B assessed as initial rate of H2O2 production after 12.5 mins. In a few lines:
(§1)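 Baboon liver mitochondrial fraction (0.15 mg protein/mL; protein by Bradford) was incubated with substrate in 100 mM sodium phosphate, pH 7.4, at 37 °C for 12.5 min. (R)-Deprenyl (5 mM stock) was added and the samples were placed on ice, then centrifuged. H2O2 was read by peroxidase-coupled spectrophotometry against an 11–88 µM calibration. Initial rates were taken at eight substrate levels, in duplicate. Km and Vmax came from a Michaelis–Menten fit, with rates as nmol H2O2/min-mg protein.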

Data set [2] is filed under the species Papio hamadryas. In words: Activity at baboon liver mitochondrial MAO-B assessed as H2O2 production at 500 uM after 6 to 15 mins pretreated with (R)-deprenyl. In a few lines: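 Mitochondria (0.3 mg protein/mL) were preincubated with (R)-deprenyl at 37 °C in 100 mM sodium phosphate, pH 7.4. They were then added to 500 µM substrate to give 0.15 mg protein/mL, with chromogenic solution, at 37 °C. Reactions were stopped with (R)-deprenyl, and H2O2 was measured by peroxidase-coupled spectrophotometry. Values were compared with fully active controls preincubated without inactivator.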

The species named for data set [3] is Papio hamadryas. In words: Activity at baboon liver mitochondrial MAO-B assessed as initial rate of H2O2 production after 12.5 mins assessed per mg of mitochondrial protein. In a few lines: as §1
Data set [4] is filed under the species Papio hamadryas. In words: Ratio of Vmax to Km for baboon liver mitochondrial MAO-B assessed per mg of protein after 12.5 mins. In a few lines:
as §1

For data set [5], the system named is Mus musculus. In words: Neurotoxicity in C57BL/6 mouse assessed as depletion of dopamine level in striatum at 167 umol/kg, ip after 7 days by HPLC-ECD analysis relative to control. The conditions noted are these: in vivo, 168 h. Format: toxicity, organism-based. The essentials:
(§2)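 Saline controls run alongside. Mice killed by cervical dislocation 7 days later. Striatal dopamine measured by HPLC-ECD, means ± SEM.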

Data set [6] is filed under the species Papio hamadryas. In words: Activity at baboon liver mitochondrial MAO-B assessed as H2O2 production at 250 uM after 15 mins. In a few lines:
(§3)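 Baboon liver mitochondria (0.15 mg protein/mL) incubated with substrate and chromogenic solution at 37 °C in 100 mM sodium phosphate, pH 7.4. Reactions stopped at 2.5–20 min with (R)-deprenyl on ice and centrifuged. H2O2 read by peroxidase-coupled spectrophotometric assay against an 11–88 µM calibration. Triplicate, means ± SEM.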

For data set [7], the species on record is Papio hamadryas. The experiment in a line: Activity at baboon liver mitochondrial MAO-B assessed as initial rate of H2O2 production after 15 mins. In a few lines: (§4)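 Incubation time was set within the linear range for each substrate. Stopped with (R)-deprenyl on ice; peroxidase-coupled spectrophotometric read-out. Rates in nmol/min-mg protein, fitted to Michaelis–Menten. Triplicate or duplicate.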

The species named for data set [8] is Papio hamadryas. In words: Activity at baboon liver mitochondrial MAO-B assessed as H2O2 production at 250 uM after 20 mins. In a few lines: as §3
For data set [9], the species on record is Papio hamadryas. In words: Ratio of Vmax to Km for baboon liver mitochondrial MAO-B assessed per mg of protein after 15 mins. The essentials: as §4
In data set [10] the test system is Mus musculus. In words: Neurotoxicity in C57BL/6 mouse assessed as depletion of dopamine level in striatum at 238 umol/kg, ip after 7 days by HPLC-ECD analysis relative to control. Type of data set: toxicity, organism-based. To be noted: in vivo, 168 h. The essentials:
as §2

Data set [11] is filed under the species Papio hamadryas. In words: Activity at baboon liver mitochondrial MAO-B assessed as H2O2 production at 500 uM after 20 mins. In a few lines:
as §3

Data set [12] is filed under the species Papio hamadryas. The experiment in a line: Activity at baboon liver mitochondrial MAO-B assessed as H2O2 production at Vmax concentration after 15 mins.
For data set [13], the species on record is Papio hamadryas. The experiment in a line: Activity at baboon liver mitochondrial MAO-B assessed as H2O2 production at 250 uM after 15 mins pretreated with MAOB inhibitor (R)-deprenyl.
The species entered for data set [14] is Papio hamadryas. The experiment in a line: Activity at baboon liver mitochondrial MAO-B assessed as initial rate of H2O2 production after 15 mins assessed per mg of mitochondrial protein. The essentials:
as §4

Data set [15] is filed under the species Papio hamadryas. The experiment in a line: Ratio of Vmax to Km for baboon liver mitochondrial MAO-B assessed per mg of protein after 8 mins. In a few lines:
(§5)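 Baboon liver mitochondria stored at −70 °C and diluted with phosphate buffer containing 50% glycerol. MAO-B at 0.15 mg protein/mL in 100 mM sodium phosphate, pH 7.4, 37 °C, with eight substrate concentrations spanning two orders of magnitude. Incubation lasted 6 or 8 min (linear period). Stopped with (R)-deprenyl on ice, then centrifuged. H2O2 measured by peroxidase-coupled spectrophotometry against an 11–88 µM calibration. Duplicates; Michaelis–Menten fit gave Km, Vmax (nmol/min-mg), Vmax/Km.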

Data set [16] is filed under the species Papio hamadryas. The experiment in a line: Activity at baboon liver mitochondrial MAO-B assessed as initial rate of H2O2 production after 8 mins assessed per mg of mitochondrial protein. In a few lines:
as §5

For data set [17], the species on record is Papio hamadryas. The experiment in a line: Activity at baboon liver mitochondrial MAO-B assessed as initial rate of H2O2 production after 8 mins. The essentials:
as §5

The species named for data set [18] is Papio hamadryas. The experiment in a line: Activity at baboon liver mitochondrial MAO-B assessed as initial rate of H2O2 production after 10 mins. In a few lines:
as §4

The species named for data set [19] is Papio hamadryas. The experiment in a line: Activity at baboon liver mitochondrial MAO-B assessed as H2O2 production at 250 uM after 6 to 15 mins pretreated with (R)-deprenyl.
The species named for data set [20] is Papio hamadryas. The experiment in a line: Ratio of Vmax to Km for baboon liver mitochondrial MAO-B assessed per mg of protein after 10 mins. The essentials: as §4
Data set [21] is filed under the species Papio hamadryas. In words: Activity at baboon liver mitochondrial MAO-B assessed as initial rate of H2O2 production after 10 mins assessed per mg of mitochondrial protein. The essentials: as §4
For data set [22], the species on record is Papio hamadryas. The experiment in a line: Ratio of Vmax to Km for baboon liver mitochondrial MAO-B assessed per mg of protein after 6 mins. In a few lines:
as §5

The species entered for data set [23] is Papio hamadryas. In words: Activity at baboon liver mitochondrial MAO-B assessed as initial rate of H2O2 production after 6 mins assessed per mg of mitochondrial protein. The essentials:
as §5

For data set [24], the species on record is Papio hamadryas. The experiment in a line: Activity at baboon liver mitochondrial MAO-B assessed as initial rate of H2O2 production after 6 mins. In a few lines: as §5
For data set [25], the species on record is Papio hamadryas. In words: Activity at baboon liver mitochondrial MAO-B assessed as H2O2 production at Vmax concentration after 20 mins.
For data set [26], the species on record is Papio hamadryas. In words: Activity at baboon liver mitochondrial MAO-B assessed as H2O2 production at 500 uM after 20 mins pretreated with MAOB inhibitor (R)-deprenyl.
Data set [27] is filed under the species Papio hamadryas. In words: Activity at baboon liver mitochondrial MAO-B assessed as initial rate of H2O2 production after 20 mins. In a few lines:
as §4

The species entered for data set [28] is Papio hamadryas. The experiment in a line: Ratio of Vmax to Km for baboon liver mitochondrial MAO-B assessed per mg of protein after 20 mins. In a few lines:
as §4

For data set [29], the species on record is Papio hamadryas. The experiment in a line: Activity at baboon liver mitochondrial MAO-B assessed as initial rate of H2O2 production after 20 mins assessed per mg of mitochondrial protein. In a few lines: as §4

Broadly, the Km is the concentration of substrate that gives half-maximal velocity. One may read the Vmax as the rate approached at saturating substrate. On to `CN1CC=C(c2ccccc2)CC1.Cl`, for which the Km in the data set listed under Papio hamadryas [1] was 81.8 µM. Besides, the Activity in the data set filed under Papio hamadryas [2] amounted to 5%; in the data set with Mus musculus [5], 27%. For the same compound, in the data set listed under Papio hamadryas [3], the maximum rate (Vmax) stood at 11.7 nmol/min. In addition, the Vmax/Km in the data set listed under Papio hamadryas [4] turned out to be 0.14 min⁻¹.
Regarding `CN1CC2CC2(c2ccccc2)C1.O=C(O)C(=O)O` (racemic), the Activity in the data set listed under Papio hamadryas [6] is 27.3 µM; in the data set with Mus musculus [10] it was 111%; in the data set filed under Papio hamadryas [12], 6%; in the data set filed under Papio hamadryas [13], 1.79 µM. The Km in the data set filed under Papio hamadryas [7] came out at 148 µM. Moreover, the outcome in the data set filed under Papio hamadryas [8] and in the data set filed under Papio hamadryas [11] was Active. Moreover, the Vmax/Km in the data set listed under Papio hamadryas [9] was 0.11 min⁻¹. For the same compound, the Vmax in the data set listed under Papio hamadryas [14] stood at 16.9 nmol/min.
As to `NCc1ccccc1`, the Vmax/Km in the data set filed under Papio hamadryas [15] is 0.17 min⁻¹. Moreover, the Vmax in the data set listed under Papio hamadryas [16] was 42.4 nmol/min/mg. In the data set listed under Papio hamadryas [2], the Activity worked out at 5%. Further, the Km in the data set filed under Papio hamadryas [17] came out at 249 µM.
For the compound `CN1CC=C(c2cccn2C)CC1`, the Km in the data set listed under Papio hamadryas [18] was 43.4 µM. For the same compound, the Activity in the data set listed under Papio hamadryas [19] stood at 5%. In addition, the Vmax/Km in the data set listed under Papio hamadryas [20] came out at 0.51 min⁻¹. The Vmax in the data set listed under Papio hamadryas [21] is 22.2 nmol/min.
Consider `NCCC(=O)c1ccccc1N`, for which the Vmax/Km in the data set listed under Papio hamadryas [22] came out at 0.85 min⁻¹. Further, in the data set listed under Papio hamadryas [23], the Vmax turned out to be 50 nmol/min/mg. Besides, the Activity in the data set listed under Papio hamadryas [2] was determined as 5%. Moreover, the Km in the data set filed under Papio hamadryas [24] was 58.9 µM.
Take `CN1CC=C(c2ccccc2)C1`: the Km in the data set listed under Papio hamadryas [18] came out at 100 µM. Moreover, the Vmax/Km in the data set filed under Papio hamadryas [20] was found to be 0.28 min⁻¹. In the data set listed under Papio hamadryas [21], the maximum rate (Vmax) amounted to 27.9 nmol/min.
`CN1CCC(c2ccccc2)CC1`: the Vmax entry in the data set filed under Papio hamadryas [14] was “inactive”.
`CN1CCC(c2ccccc2)C1.O=C(O)C(=O)O` (racemic): in the data set filed under Papio hamadryas [8], the result was Active. The Activity in the data set listed under Papio hamadryas [25] is 6%; in the data set on Mus musculus [10] it was 99%; in the data set listed under Papio hamadryas [26], 1.92 µM. In the data set filed under Papio hamadryas [27], the Michaelis-Menten constant (Km) was determined as 234 µM. In the data set filed under Papio hamadryas [28], the Vmax/Km was found to be 0.04 min⁻¹. In the data set filed under Papio hamadryas [29], the maximal velocity (Vmax) was 8.37 nmol/min.

These data come from ChEMBL document CHEMBL1165916, “Interactions of 1-methyl-3-phenylpyrrolidine and 3-methyl-1-phenyl-3-azabicyclo[3.1.0]hexane with monoamine oxidase B” (Bioorg Med Chem, 2010).
